Sampled rows, rich in hits. Any-hit rate of the full collection: about 2.2%.
Neddylation inh = inhibitors of human cullin neddylation | inhibition, % at 25 µM | 360,000 tested, 0.58% active | TR-FRET cullin neddylation, biochemical | AID 651699; in the data active = inhibition above about 36%
Target sequence (P61081 whole entry, looked up): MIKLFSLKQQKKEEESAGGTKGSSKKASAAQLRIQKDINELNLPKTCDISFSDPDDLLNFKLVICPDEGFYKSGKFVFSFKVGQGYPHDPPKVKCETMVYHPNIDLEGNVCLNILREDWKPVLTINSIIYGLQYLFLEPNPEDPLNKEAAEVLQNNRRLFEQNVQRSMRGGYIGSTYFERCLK
Target sequence (Q13564 whole entry, looked up): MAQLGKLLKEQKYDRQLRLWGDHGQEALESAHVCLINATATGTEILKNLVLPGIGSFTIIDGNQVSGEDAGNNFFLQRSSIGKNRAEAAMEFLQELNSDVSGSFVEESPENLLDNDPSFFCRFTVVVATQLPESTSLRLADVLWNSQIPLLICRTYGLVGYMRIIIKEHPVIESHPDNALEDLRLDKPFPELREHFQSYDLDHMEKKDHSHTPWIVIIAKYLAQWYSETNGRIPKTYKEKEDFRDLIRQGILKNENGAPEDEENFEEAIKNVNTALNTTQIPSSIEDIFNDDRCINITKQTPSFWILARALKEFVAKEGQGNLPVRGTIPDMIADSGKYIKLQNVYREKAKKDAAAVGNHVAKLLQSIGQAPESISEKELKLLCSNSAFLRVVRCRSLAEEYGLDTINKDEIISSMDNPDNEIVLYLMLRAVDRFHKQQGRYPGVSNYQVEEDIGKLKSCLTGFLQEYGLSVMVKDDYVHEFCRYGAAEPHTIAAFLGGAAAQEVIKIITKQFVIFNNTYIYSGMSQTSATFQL
PfM18AAP inh = PfM18AAP enzyme inhibition | recombinant PfM18AAP, H-Glu-NHMec fluorogenic cleavage | inhibition, % at 7.35 µM | 290,000 tested, 1.2% active;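 active = inhibition above the campaign mean inhibition over all tested compounds plus 3 SD, cut at about 28% in these data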;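 also: 0% = plate median of test compound wells and 100% = 2 mM ZnCl2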
HKDC1 inh = HKDC1 (human) hexokinase inhibition; AID 493160; 340,000 tested, 0.16% active; Q2TB90; recombinant HKDC1, G6PDH/diaphorase resazurin coupled fluorescence; inhibition, % at 20 µM;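 active = inhibition above about 35% when tested at 20 µM, limit read from the data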;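 also: plate controls were DMSO wells with enzyme for no effect and DMSO wells lacking enzyme for full effect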
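Test system: recombinant HKDC1 (HK5) hexokinase enzyme, produced in-house / Doses: 20 µM test compound, 1% DMSO / Timing: 90 min, room temperature / Detection: G6PDH/diaphorase-coupled fluorescence, 1 mM NADP, 100 µM resazurin, 525/613 nm / Control set: DMSO wells with and without enzyme mix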
PfG6PD inh = PfG6PD (Plasmodium falciparum) enzyme inhibition; inhibition, % at 20 µM; PfGluPho enzyme, NADPH resazurin-diaphorase fluorescence; 350,000 tested, 0.78% active;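 active = inhibition reaching at least a set limit at 20 µM in the primary screen, cut at about 59% in these data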;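 also: 0% = DMSO wells with substrate and 100% = DMSO wells lacking glucose-6-phosphate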
The depositor's hits bear a star.

What do the screens show for `O=C(O)C/C(=C\c1ccc2c(c1)OCO2)c1nc2ccccc2s1`?
Neddylation inh: 45*; PfM18AAP inh: 9; HKDC1 inh: 0; PfG6PD inh: 3

Results for Cn1nc([N+](=O)[O-])nc1N1CCN(c2ccc(F)cc2)CC1 ?
Neddylation inh: -26; PfM18AAP inh: 28*; HKDC1 inh: -7; PfG6PD inh: 25

What do the screens show for `Cc1cccc(C)c1Nc1c(-c2ccccn2)nc2ccccn12`?
Neddylation inh: 41*; PfM18AAP inh: 1; HKDC1 inh: 3; PfG6PD inh: 10

Results for CNC(CC(=O)c1ccc([N+](=O)[O-])cc1)C(Cl)(Cl)Cl (stereo unspecified) ?
Neddylation inh: -39; PfM18AAP inh: 8; HKDC1 inh: 12; PfG6PD inh: 70*

How did COc1ccc(C2C(Oc3ccccc3)C(=O)N2c2cc(C)ccc2C)cc1OC (stereo unspecified) do in these assays?
Neddylation inh: 0; PfM18AAP inh: -4; HKDC1 inh: 6; PfG6PD inh: 29

What do the screens show for `Cc1ccc2nc(SCC(=O)Nc3cccc(F)c3)nc(=O)n2c1`?
Neddylation inh: -3; HKDC1 inh: 0; PfG6PD inh: -2

Results for COC(=O)CSc1nc2sc3c(c2c(=O)n1-c1ccc(OC)cc1)CCN(C)C3 ?
Neddylation inh: 2; PfM18AAP inh: 16; HKDC1 inh: -2; PfG6PD inh: 6

What do the screens show for `CCN1CCN(S(=O)(=O)c2ccc3c4c(cccc24)C(=O)N3CC)CC1`?
Neddylation inh: 58*; HKDC1 inh: 7; PfG6PD inh: -8

What do the screens show for `COC(=O)CNc1ccc2c(c1)OCO2`?
Neddylation inh: -2; PfM18AAP inh: 31*; HKDC1 inh: -6; PfG6PD inh: 46

What do the screens show for `O=[N+]([O-])c1cc(S(=O)(=O)Nc2ccccc2)ccc1N1CCN(c2ccc(O)cc2)CC1`?
Neddylation inh: -22; PfM18AAP inh: 30*; HKDC1 inh: 15; PfG6PD inh: 37

How did CC(C)c1ccccc1NC(=O)CCc1nc2ccccc2s1 do in these assays?
Neddylation inh: 0; PfM18AAP inh: 30*; HKDC1 inh: -14; PfG6PD inh: 32

What do the screens show for `COc1ccc(Cl)cc1NC(=O)C1(c2cccs2)CCOCC1`?
Neddylation inh: 1; PfM18AAP inh: -1; HKDC1 inh: -8; PfG6PD inh: 1

Results for CCOc1ccc(C(=O)Nc2ccc3c(c2)OCCO3)cc1 ?
Neddylation inh: 2; PfM18AAP inh: 2; HKDC1 inh: -6; PfG6PD inh: 29

How did CCn1c(O)c(N=NC(=O)CNC(=O)c2cccnc2)c2ccccc21 do in these assays?
Neddylation inh: -33; PfG6PD inh: -9

What do the screens show for `CN(C(=O)COc1ccc(S(=O)(=O)N2CCOCC2)cc1[N+](=O)[O-])C1CCS(=O)(=O)C1` (stereo unspecified)?
Neddylation inh: -10; PfM18AAP inh: -7; HKDC1 inh: -5; PfG6PD inh: -6

What do the screens show for `CC(=O)/C(=N\Nc1ccccc1)Sc1cccc2cccnc12`?
Neddylation inh: -13; PfM18AAP inh: 31*; HKDC1 inh: -6; PfG6PD inh: -37

Results for COc1ccc(C(C[N+](=O)[O-])C2(c3ccc(OC)c(OC)c3)C(=O)c3ccccc3C2=O)cc1 (stereo unspecified) ?
Neddylation inh: -78; PfM18AAP inh: 35*; HKDC1 inh: 6; PfG6PD inh: 39

Results for CS(=O)(=O)Nc1ccc(-c2n[nH]c(=S)n2-c2ccccc2)cc1 ?
Neddylation inh: 28; PfM18AAP inh: 31*; HKDC1 inh: 6; PfG6PD inh: 43

Results for CC(=O)c1ccc(O)c(CSc2nncn2C)c1 ?
Neddylation inh: 5; PfM18AAP inh: -1; HKDC1 inh: -5; PfG6PD inh: 21

What do the screens show for `CCOC(=O)C(C(C)=O)c1c(Br)c(O)c(O)c2c(C(=O)c3ccc(C)cc3)coc12` (stereo unspecified)?
Neddylation inh: 1; PfM18AAP inh: 47*; HKDC1 inh: 10; PfG6PD inh: 25

Results for Cc1cc(/C=N/NC(=O)c2cc3ccccc3o2)c(C)n1C ?
Neddylation inh: 30; PfM18AAP inh: 30*; HKDC1 inh: 0; PfG6PD inh: 18

How did O=C(CN1C(=O)/C(=C/c2cccc(Cl)c2)SC1=S)NC1C=CS(=O)(=O)C1 (stereo unspecified) do in these assays?
Neddylation inh: -35; PfM18AAP inh: 30*; HKDC1 inh: -7; PfG6PD inh: -10

How did CCOc1ccccc1C(=S)NC1CCCCC1 do in these assays?
Neddylation inh: 10; PfM18AAP inh: -7; HKDC1 inh: -3; PfG6PD inh: 9

Compound activity: PubChem BioAssay, several laboratories
